Fibroblast inh: blocks proliferation of human lung fibroblasts; viability, % at 10 µM; LL 47 human lung fibroblast viability, ATP luminescence; active compounds read low; actives 1.1% (n = 85,000); AID 719;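 active = viability at or below 50% in the single dose screen; inactive = viability above 50%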;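 note: compound exposure lasted 72 h before the ATP readout; 100% = median luminescence of untreated cell-only wells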
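Signal: luminescent ATP detection, CellTiter-Glo; assay system: LL 47 human lung fibroblasts; input: 1,150 cells/well; incubation: overnight cell rest, 72 h compound treatment at 37 °C; measure: % viability versus median cells-only luminescence; medium: IMEM growth medium with 15% fetal bovine serum; dosing: compound addition at 0.1% DMSO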
HCT116 PTEN-null: growth suppressors of cells with PTEN tumor suppressor deletion; actives 1.2% (n = 140,000); viability, % at 10 µM; HCT116 PTEN-null viability, CellTiter-Glo, 60 h; active compounds read low;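 active = viability at or below a set limit, 4 SD under the median of all tested compounds, cut at about 3.7% in these data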;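 note: PTEN knockout HCT116 line with beta catenin targeted HCT116 as companion control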
HUVEC prolif 384: human endothelial cell proliferation inhibition. HUVEC proliferation, CellTiter-Glo luminescence, 72 h; active compounds read low. viability, % at 10 µM (by protocol). actives 1.1% (n = 86,000);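 active = viability at or below 30%; inactive = viability above 30%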;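 note: 100% = median luminescence of DMSO-only cell control wells on each plate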
HCT116 bCat-KO: beta-catenin-lacking colon tumor cell growth suppression; viability, % at 10 µM; actives 1.5% (n = 140,000); AID 818; HCT116 beta-catenin knockout viability, CellTiter-Glo, 60 h; active compounds read low;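 active = viability at or under a set limit, the compound median less 4 SD, cut at about 6% in these data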;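 note: 0% = Hyamine 1622 control at 20 µM and 100% = untreated cell control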
H69AR inhibit: blocks growth of human H69AR lung tumor cells. actives 6% (n = 85,000). H69AR lung tumor viability, ATP luminescence, 72 h; active compounds read low. viability, % at 10 µM. AID 598;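 active = viability at or below 40%; inactive = viability above 40%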;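 note: multidrug resistant small cell line overexpressing MRP-1 efflux transporter; 100% = mean luminescence of untreated control wells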
* = called active by the depositor; · = no result shown. Shown is part of a subset that was picked to be rich in hits.

SMILES | Fibroblast inh | HCT116 PTEN-null | HUVEC prolif 384 | HCT116 bCat-KO | H69AR inhibit
COc1ccc(NS(=O)(=O)c2ccc(NC(=S)NC(=O)/C=C/c3ccccc3)cc2)nn1 | · | 88 | · | 88 | ·
CC(=O)c1ccc(NC(=O)c2ccc(S(=O)(=O)N3CCCC3)cc2)cc1 | 103 | 102 | 99 | 96 | 80
Cc1cccc(Nc2nc(NCc3ccco3)c3ccccc3n2)c1 | · | 1.8* | · | 1.8* | ·
CN1CC=C2C(C#N)=C(N)C(C#N)(C#N)C(c3ccsc3)C2C1 (stereo unspecified) | 95 | 94 | 94 | 83 | 60
COc1ccc(NC(=O)c2ccc(S(=O)(=O)N3CCOCC3)cc2)c(OC)c1 | 103 | 100 | 85 | 108 | 95
CC(=O)O[C@@H]1C[C@H]2C(C)(C)C(=O)C=C[C@]2(C)[C@H]2CC[C@@]3(C)[C@H](c4ccoc4)OC(=O)[C@H]4O[C@]43[C@@]21C | · | 4 | · | 3.9* | ·
O=S(=O)(c1cccc(-c2nc3ccccc3s2)c1)N1CCOCC1 | 98 | 86 | 101 | 90 | 95
Fc1ccc2c(Cl)c(-c3nnc(-c4cccs4)o3)sc2c1 | 24* | 68 | 51 | 95 | 12*
Cc1c(CCC(C)C)c(=O)n2c([nH]c3ccccc32)c1C#N | 90 | 76 | 74 | 81 | 31*
Cn1c(=O)[nH]c(=O)c2c1nc(CN1CCN(c3cccc(Cl)c3)CC1)n2Cc1ccccc1Cl | 83 | 31 | 59 | 37 | 12*
CC(C)CCNC(=O)C(c1ccncc1)N(Cc1cccs1)C(=O)Cn1nnc(-c2ccc(F)cc2)n1 (stereo unspecified) | 75 | 64 | 88 | 67 | 40*
Cc1c(Cl)cccc1Nc1nc(N)nc(CSCCO)n1 | 102 | 97 | 89 | 96 | 4.3*
Cc1cc(C)nc(N2CCCC(C(=O)Nc3nnc(C(C)C)s3)C2)n1 (stereo unspecified) | 106 | 88 | 94 | 93 | 89
Cc1ccc(OCc2nnnn2-c2ccccc2)cc1 | · | 94 | · | 87 | ·
Cc1scc(C(=O)NNC(=S)NC(C)c2ccccc2)c1C (stereo unspecified) | · | 88 | · | 69 | ·
CCC(C)c1ccccc1OCCn1ccnc1 (stereo unspecified) | · | 98 | · | 83 | ·
CC(C)N1CC(O)=C(c2nc3ccccc3c(=O)[nH]2)C1=N | 99 | 79 | 87 | 82 | 93
CNC(=S)N/N=C(\C)c1ccc(C)c(C)c1 | · | 94 | · | 84 | ·
CC(=O)OCC1O[C@@H](O[C@@H]2C[C@H]3C(C)(C)[C@H](OC(C)=O)CC[C@]3(C)[C@H]3CC[C@]45C[C@]4(CC[C@H]5[C@@H](C)C[C@@H](O)[C@H](O)C(C)(C)O)[C@@]32C)[C@H](O)[C@@H](O)[C@@H]1O (stereo partly specified) | · | 1.0* | · | 1.1* | ·
COc1ccc(C(=O)N/N=C/c2cc3ccccc3[nH]c2=S)cc1 | · | 56 | · | 47 | ·
Cc1c(C(=O)Nc2cccc(Cl)c2)oc2ccc(S(=O)(=O)N3CCC4(CC3)OCCO4)cc12 | 81 | 28 | 49 | 45 | 13*
COC(=O)c1ccc(COc2ccccc2/C=C(\C#N)C(=O)Nc2c(C)cccc2C)cc1 | · | 1.8* | · | 2.4* | ·
Cc1cccc(N2CCN(S(=O)(=O)c3cccc4nonc34)CC2)c1C | · | 63 | · | 82 | ·
CCOc1ccc(C2NC(=O)C(C#N)=C(S)N2c2ccc(OC)cc2)cc1OC (stereo unspecified) | 97 | 95 | 106 | 93 | 96
CCNC(=O)C(=O)NCC1OCCCN1S(=O)(=O)c1cccs1 (stereo unspecified) | · | 97 | · | 91 | ·
SMILES | Fibroblast inh | HCT116 PTEN-null | HUVEC prolif 384 | HCT116 bCat-KO | H69AR inhibit
Oc1c(CN2CCc3ccccc3C2)cc(Cl)c2cccnc12 | 14* | 3.0* | 5.9* | 2.9* | 2.0*
CCCCNc1ncnc2c1cnn2-c1ccc(C)cc1C | 92 | 98 | 97 | 88 | 37*
CCn1c(SCC(=O)Nc2ccc3c(c2)c2ccccc2n3CC)nnc1-c1cnccn1 | 95 | 63 | 97 | 38 | 18*
CC1=NN(c2ccccc2)C(=O)/C1=C/C=C/c1ccccc1 | · | 3.2* | · | 3.4* | ·
COc1ccc2[nH]c(=O)c(CN(Cc3nnnn3Cc3ccco3)C3CCCCC3)cc2c1 | 97 | 67 | 69 | 76 | 38*
O=C(Nc1ccc2oc(-c3ccccc3)nc2c1)c1ccccc1F | 113 | 94 | 101 | 80 | 87
Brc1ccc(C2=Nn3c(nnc3-c3n[nH]c4c3CCC4)SC2)cc1 | 41* | 15 | 48 | 19 | 20*
O=C(Nc1ccsc1C(=O)NC1CCCCC1)c1ccc(F)cc1 | · | 96 | · | 86 | ·
CC(C)(C)C(C(Oc1ccc(Cl)cc1)n1cncn1)n1nnnc1C(c1cccc(Cl)c1)N1CCCCC1 (stereo unspecified) | 96 | 15 | 55 | 5.7* | 12*
CCC(=O)Oc1ccc(C(=O)Nc2ccc3c(c2)C(=O)N(C2CCCCC2)C3=O)cc1 | 93 | 69 | 55 | 72 | 5.3*
COC(=O)C1=C(C)NC(=O)/C1=C\c1cc(C)n(-c2c(C)cccc2C)c1C | 60 | 69 | 27* | 76 | 46
COc1ccc(N=c2ssnc2Cl)cc1 | 63 | 100 | 92 | 94 | 1.3*
CC1(C)C(C=C(Cl)Cl)C1C(=O)Nc1ccc([N+](=O)[O-])cc1 (stereo unspecified) | · | 2.4* | · | 3.9* | ·
Cc1ccc(-c2cccc(NC(=O)C3C4C=CC(C4)C3C(=O)O)c2)o1 (stereo unspecified) | · | 94 | · | 91 | ·
Cn1c(=O)c(NCCO)c2c3c(cccc31)C(=O)c1ccccc1-2 | 100 | 92 | 46 | 92 | 55
CC(=O)Nc1ccc(S(=O)(=O)Nc2c(C)nn(-c3ccccc3)c2C)cc1 | 88 | 74 | 91 | 80 | 49
COc1ccc(C(=O)N(Cc2ccco2)Cc2cc3cc(C)ccc3[nH]c2=O)cc1OC | 101 | · | 102 | · | 41
C=CCn1cccc(/C=C/C(=O)c2ccc(C(C)(C)C)cc2)c1=S | · | 1.8* | · | 1.4* | ·
COc1ccc(N(C(=O)COc2ccc(C)cc2)S(=O)(=O)c2ccc(C)cc2)cc1 | · | 94 | · | 89 | ·
O=C(OCC(=O)N1CCCCC1)c1cc(NS(=O)(=O)c2ccc(Cl)c([N+](=O)[O-])c2)ccc1O | · | 77 | · | 78 | ·
CN1CC(c2ccccc2)C2(SC(=S)N(Cc3ccco3)C2=O)C12C(=O)Nc1ccccc12 (stereo unspecified) | 93 | 69 | 50 | 61 | 1.6*
CC(C)N(c1ccccc1)c1ccc(NC(=O)COC(=O)CCN2C(=O)c3cccc([N+](=O)[O-])c3C2=O)cc1 | · | 79 | · | 77 | ·
Cc1ccc(S(=O)(=O)/C(=C/Cl)NC(=O)c2ccccc2)cc1 | · | 9 | · | 6.0* | ·
N#Cc1ccccc1S(=O)(=O)N1CCN(c2ccc(S(=O)(=O)N3CCOCC3)cn2)CC1 | 96 | 87 | 103 | 82 | 82
Cc1ccc(C(=O)N/C(=C\c2ccc(Cl)cc2)C(=O)NCC2CCCO2)cc1 (stereo unspecified) | · | 96 | · | 91 | ·
Cc1nn(-c2ccccc2)c2c1/C(=N/O)CC(C)(C)C2 | 97 | 80 | 106 | 87 | 30*
O=C(c1ccccc1)c1ccc(OCC(O)CN2CCOCC2)cc1 (stereo unspecified) | 108 | · | 98 | · | 84
Cc1cccc(N2CCN(C(=O)c3ccc(Cl)c(S(=O)(=O)N4CCc5ccccc5C4)c3)CC2)c1C | · | 66 | · | 64 | ·
C[C@@H]1C[C@H](Nc2ccccc2)c2ccccc2N1C(=O)c1cccnc1 | 94 | 75 | 89 | 62 | 20*

Screening results from PubChem BioAssay.
